≈ marks a conversion by molar mass, not a printed value. Calls of active or inactive are those of the source. The calls are words filed in the database; no cut-off is given here. Square brackets hold non-standard residues; d marks the D form. Peptide text beside a SMILES is read from it. Orn = NCCC[C@H](N)C(=O)O
Columns and labels:
[1] = Stability in human serum assessed as half life by LC-MS analysis; assay type: ADME, cell-free
Summary of the method: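 1 mM peptide stocks in water were mixed 1:1 (v/v) with human serum. Aliquots were taken at set times and digestion was stopped by acetonitrile precipitation. Serum proteins were removed by centrifugation, and intact peptide and fragments in the supernatant were analysed by LC–MS. Half-life values are the mean of three independent studies.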

[2] = Retention time of the compound by HPLC analysis; assay type: physicochemical
Summary of the method: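 Analytical RP-HPLC on a C18 column (4.6 × 50 mm, 3 μm) with a linear gradient of 0–60% acetonitrile (0.036% TFA) into water (0.045% TFA) over 15 min. Flow was 1 mL/min with UV detection at 220 nm.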

[3] = system: Pseudomonas sp.; assay: Antimicrobial activity against Pseudomonas sp assessed as bacterial growth inhibition incubated in presence of serum for 24 hrs; assay type: functional
Summary of the method: (§1)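 Broth microdilution in polypropylene plates in Mueller-Hinton medium, inoculum 5 × 10^5 CFU/mL, 37 °C for 24 h. […] MIC is the lowest peptide concentration with no growth. Values are the mean of three independent studies.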

[4] = system: Salmonella enterica; assay: Antimicrobial activity against Salmonella enterica assessed as bacterial growth inhibition incubated in presence of serum for 24 hrs; assay type: functional; summary of the method: as §1
[5] = system: Shigella flexneri; assay: Antimicrobial activity against Shigella flexneri assessed as bacterial growth inhibition incubated in presence of serum for 24 hrs; assay type: functional; summary of the method: as §1
[6] = Hemolytic activity in horse RBC assessed as hemolysis at 250 uM relative to control; assay type: ADME, tissue-based, Equus caballus; conditions: erythrocyte
Summary of the method: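 Horse erythrocytes were diluted 10-fold in PBS and washed by three spins at 800g. They were incubated with peptides for 4 h at 37 °C, and supernatant absorbance was read at 540 nm. Percent hemolysis is relative to total lysis with 1% Triton X-100. Values are the mean of three independent studies.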

[7] = system: MRC5; assay: Cytotoxicity against human MRC5 cells assessed as cell growth inhibition measured after 4 hrs by MTT assay; assay type: cell-based; conditions: MRC5, 4 h
Summary of the method: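 MRC-5 fibroblasts were grown in MEMα with 10% FBS, seeded at 3 × 10^4 cells/well and left overnight to adhere. Cells were exposed to two-fold peptide serial dilutions for 4 h, then given medium with MTT at 0.4 mg/mL for 150 min. Formazan was dissolved in DMSO and read at 600 nm. Values are the mean of three independent studies.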

[8] = system: Escherichia coli; assay: Antimicrobial activity against clinical isolate Escherichia coli 116878 assessed as bacterial growth inhibition incubated in presence of serum for 24 hrs; assay type: functional; summary of the method: as §1
[9] = system: Escherichia coli; assay: Antimicrobial activity against clinical isolate Escherichia coli cf073 assessed as bacterial growth inhibition incubated in presence of serum for 24 hrs; assay type: functional; summary of the method: as §1
[10] = system: Pseudomonas aeruginosa; assay: Antimicrobial activity against clinical isolate Pseudomonas aeruginosa 827651 assessed as bacterial growth inhibition incubated in presence of serum for 24 hrs; assay type: functional; summary of the method: as §1
[11] = system: Pseudomonas aeruginosa; assay: Antimicrobial activity against clinical isolate Pseudomonas aeruginosa 827632 assessed as bacterial growth inhibition incubated in presence of serum for 24 hrs; assay type: functional; summary of the method: as §1
[12] = system: Salmonella typhimurium; assay: Antimicrobial activity against clinical isolate Salmonella typhimurium 324 assessed as bacterial growth inhibition incubated in presence of serum for 24 hrs; assay type: functional, Salmonella enterica subsp. enterica serovar Typhimurium; conditions: Salmonella enterica; summary of the method: as §1
[13] = system: Salmonella typhimurium; assay: Antimicrobial activity against clinical isolate Salmonella typhimurium 365 assessed as bacterial growth inhibition incubated in presence of serum for 24 hrs; assay type: functional, Salmonella enterica subsp. enterica serovar Typhimurium; conditions: Salmonella enterica; summary of the method: as §1
[14] = system: Acinetobacter baumannii; assay: Antimicrobial activity against clinical isolate Acinetobacter baumannii 3862 assessed as bacterial growth inhibition incubated in presence of serum for 24 hrs; assay type: functional; summary of the method: as §1
[15] = system: Acinetobacter baumannii; assay: Antimicrobial activity against clinical isolate Acinetobacter baumannii 3878 assessed as bacterial growth inhibition incubated in presence of serum for 24 hrs; assay type: functional; summary of the method: as §1
[16] = system: Acinetobacter baumannii; assay: Antimicrobial activity against clinical isolate Acinetobacter baumannii 3879 assessed as bacterial growth inhibition incubated in presence of serum for 24 hrs; assay type: functional; summary of the method: as §1
[17] = system: Acinetobacter baumannii; assay: Antimicrobial activity against clinical isolate Acinetobacter baumannii 3880 assessed as bacterial growth inhibition incubated in presence of serum for 24 hrs; assay type: functional; summary of the method: as §1
[18] = system: Cell membrane; assay: Induction of membrane depolarization in Escherichia coli at 0.4 uM incubated 20 to 30 mins under dark by Eclipse fluorescence spectrometry; assay type: subcellular; conditions: time 20-30 min
Summary of the method: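 Exponential-phase E. coli (OD 0.2–0.4) was washed in 5 mM HEPES, 20 mM glucose, 100 mM KCl, pH 7.2, and resuspended to OD 0.05. DiSC3(5) was added at 0.4 μM final and equilibrated in the dark for 20–30 min to a stable baseline. Peptide was then added and dye release was followed by fluorescence at ex 625 nm / em 666 nm.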

[19] = system: Cell membrane; assay: Induction of membrane damage in Escherichia coli assessed as loss of membrane integrity by measuring blebs at 10 uM incubated for 2 hrs by Electron scanning microscopy; assay type: subcellular
Summary of the method: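 E. coli was grown in LB at 37 °C to OD600 0.4 and exposed to 10 μM peptide for 2 h at room temperature. Cells were collected on 0.1 μm filters, fixed in 2.5% glutaraldehyde in cacodylate buffer pH 7.4 and post-fixed in 1% OsO4. Samples were dehydrated in ethanol, coated with gold–palladium and imaged at 15 kV.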

[20] = system: Escherichia coli; assay: Antimicrobial activity against Escherichia coli assessed as bacterial growth inhibition incubated for 24 hrs
[21] = system: Acinetobacter baumannii; assay: Antimicrobial activity against Acinetobacter baumannii assessed as bacterial growth inhibition incubated for 24 hrs

Compound	half-life [1] [min]	Retention_time [2] [min]	MIC [3] [µM]	MIC [4] [µM]	MIC [5] [µM]	Activity [6] [%]	IC50 [7] [µM]	MIC [8] [µM]	MIC [9] [µM]	MIC [10] [µM]	MIC [11] [µM]	MIC [12] [µM]	MIC [13] [µM]	MIC [14] [µM]	MIC [15] [µM]	MIC [16] [µM]	Activity [18]	Activity [19]	MIC [20] [µM]	MIC [21] [µM]	further results
CC[C@H](C)[C@H](NC(=O)[C@H](C)NC(=O)[C@H](CCCN)NC(=O)[C@H](CCSC)NC(=O)[C@H](C)NC(=O)[C@@H](NC(=O)[C@@H](NC(=O)[C@H](CCCN)NC(=O)[C@@H]1CCCN1C(=O)[C@H](CO)NC(=O)[C@@H](NC(=O)[C@H](Cc1c[nH]cn1)NC(=O)[C@H](CCC(N)=O)NC(=O)[C@@H](NC(=O)[C@H](C)NC(=O)[C@H](Cc1ccccc1)NC(=O)[C@H](Cc1c[nH]c2ccccc12)NC(=O)[C@H](CCC(N)=O)NC(=O)[C@H](C)NC(=O)[C@H](CCCN)NC(=O)[C@@H](NC(=O)[C@H](Cc1ccccc1)NC(=O)[C@H]1CCCN1C(=O)[C@H](N)CCCN)[C@@H](C)O)[C@@H](C)CC)[C@@H](C)CC)[C@@H](C)O)[C@@H](C)CC)C(=O)N[C@@H](CC(N)=O)C(=O)N[C@@H](CC(N)=O)C(=O)N[C@@H](Cc1ccc(O)cc1)C(=O)N[C@@H](CCCN)C(=O)N[C@@H](Cc1c[nH]c2ccccc12)C(=O)N[C@@H](CCCN)C(=O)O	> 480	10.8	1.56	25	6.25	3.6	170	6.25	3.13	100	25	25	25	0.78	0.78	1.56	Active	Active	3.13 (≈ 11 µg/mL)	6.25 (≈ 21.9 µg/mL)	MIC [17]: 6.25 µM
CC[C@H](C)[C@H](NC(=O)[C@H](C)NC(=O)[C@H](CCCN)NC(=O)[C@H](CCSC)NC(=O)[C@H](C)NC(=O)[C@@H](NC(=O)[C@@H](NC(=O)[C@H](CCCN)NC(=O)[C@@H]1CCCN1C(=O)[C@H](CO)NC(=O)[C@@H](NC(=O)[C@H](Cc1c[nH]cn1)NC(=O)[C@H](CCC(N)=O)NC(=O)[C@@H](NC(=O)[C@H](C)NC(=O)[C@H](Cc1ccccc1)NC(=O)[C@H](Cc1c[nH]c2ccccc12)NC(=O)[C@H](CCC(N)=O)NC(=O)[C@H](C)NC(=O)[C@H](CCCN)NC(=O)[C@@H](NC(=O)[C@H](Cc1ccccc1)NC(=O)[C@@H]1CCCN1C(=O)[C@@H](N)CCCN)[C@@H](C)O)[C@@H](C)CC)[C@@H](C)CC)[C@@H](C)O)[C@@H](C)CC)C(=O)N[C@@H](CC(N)=O)C(=O)N[C@@H](CC(N)=O)C(=O)N[C@@H](Cc1ccc(O)cc1)C(=O)N[C@@H](CCCN)C(=O)N[C@@H](Cc1c[nH]c2ccccc12)C(=O)N[C@@H](CCCN)C(=O)O	29.1	8.4	6.25	25	12.5	10	113	–	–	–	–	–	–	–	–	–	Active	Active	6.25 (≈ 21.9 µg/mL)	6.25 (≈ 21.9 µg/mL)	–
H-RPFTRAQWFAIQHISPRTIAMRAINNYRWR-OH	12.3	8.9	1.56	12.5	3.13	44	23	6.25	3.13	25	12.5	6.25	6.25	0.78	1.56	1.56	Active	Active	1.56	1.56	MIC [17]: 1.56 µM
CC[C@H](C)[C@H](NC(=O)[C@H](CCCCN)NC(=O)[C@H](CCC(=O)O)NC(=O)[C@H](CCCCN)NC(=O)[C@H](CO)NC(=O)[C@H](CCCCN)NC(=O)[C@H](CCCNC(=N)N)NC(=O)[C@H](Cc1ccccc1)NC(=O)[C@H](Cc1ccccc1)NC(=O)[C@H](CC(=O)O)NC(=O)CNC(=O)[C@H](CC(C)C)NC(=O)[C@@H](N)CC(C)C)C(=O)NCC(=O)N[C@@H](CCCCN)C(=O)N[C@@H](CCC(=O)O)C(=O)N[C@@H](Cc1ccccc1)C(=O)N[C@@H](CCCCN)C(=O)N[C@@H](CCCNC(=N)N)C(=O)N[C@H](C(=O)N[C@H](C(=O)N[C@@H](CCC(N)=O)C(=O)N[C@@H](CCCNC(=N)N)C(=O)N[C@H](C(=O)N[C@@H](CCCCN)C(=O)N[C@@H](CC(=O)O)C(=O)N[C@@H](Cc1ccccc1)C(=O)N[C@@H](CC(C)C)C(=O)N[C@@H](CCCNC(=N)N)C(=O)N[C@@H](CC(N)=O)C(=O)N[C@@H](CC(C)C)C(=O)N[C@H](C(=O)N1CCC[C@H]1C(=O)N[C@@H](CCCNC(=N)N)C(=O)N[C@H](C(=O)N[C@@H](CCC(=O)O)C(=O)N[C@@H](CO)C(=O)O)[C@@H](C)O)C(C)C)[C@@H](C)CC)C(C)C)[C@@H](C)CC	–	–	–	–	–	–	–	–	–	–	–	–	–	–	–	–	Active	Active	–	–	–
CC[C@H](C)[C@H](NC(=O)[C@H](C)NC(=O)[C@H](CCCN)NC(=O)[C@H](CCSC)NC(=O)[C@H](C)NC(=O)[C@@H](NC(=O)[C@@H](NC(=O)[C@H](CCCN)NC(=O)[C@@H]1CCCN1C(=O)[C@H](CO)NC(=O)[C@@H](NC(=O)[C@H](Cc1c[nH]cn1)NC(=O)[C@H](CCC(N)=O)NC(=O)[C@@H](NC(=O)[C@H](C)NC(=O)[C@H](Cc1ccccc1)NC(=O)[C@H](Cc1c[nH]c2ccccc12)NC(=O)[C@H](CCC(N)=O)NC(=O)[C@H](C)NC(=O)[C@H](CCCN)NC(=O)[C@@H](NC(=O)[C@H](Cc1ccccc1)NC(=O)[C@H]1CCCN1C(=O)[C@@H](N)CCCN)[C@@H](C)O)[C@@H](C)CC)[C@@H](C)CC)[C@@H](C)O)[C@@H](C)CC)C(=O)N[C@@H](CC(N)=O)C(=O)N[C@@H](CC(N)=O)C(=O)N[C@@H](Cc1ccc(O)cc1)C(=O)N[C@@H](CCCN)C(=O)N[C@@H](Cc1c[nH]c2ccccc12)C(=O)N[C@@H](CCCN)C(=O)O	> 480	10.9	1.56	50	50	1.1	230	25	6.25	25	> 100	25	25	1.56	0.78	3.13	Active	Active	3.13 (≈ 11 µg/mL)	12.5 (≈ 43.8 µg/mL)	MIC [17]: 12.5 µM
CC[C@H](C)[C@H](NC(=O)[C@H](C)NC(=O)[C@H](CCCN)NC(=O)[C@H](CCSC)NC(=O)[C@H](C)NC(=O)[C@@H](NC(=O)[C@@H](NC(=O)[C@H](CCCN)NC(=O)[C@@H]1CCCN1C(=O)[C@H](CO)NC(=O)[C@@H](NC(=O)[C@H](Cc1c[nH]cn1)NC(=O)[C@H](CCC(N)=O)NC(=O)[C@@H](NC(=O)[C@H](C)NC(=O)[C@H](Cc1ccccc1)NC(=O)[C@H](Cc1c[nH]c2ccccc12)NC(=O)[C@H](CCC(N)=O)NC(=O)[C@H](C)NC(=O)[C@H](CCCN)NC(=O)[C@@H](NC(=O)[C@@H](N)Cc1ccccc1)[C@@H](C)O)[C@@H](C)CC)[C@@H](C)CC)[C@@H](C)O)[C@@H](C)CC)C(=O)N[C@@H](CC(N)=O)C(=O)N[C@@H](CC(N)=O)C(=O)N[C@@H](Cc1ccc(O)cc1)C(=O)N[C@@H](CCCN)C(=O)N[C@@H](Cc1c[nH]c2ccccc12)C(=O)N[C@@H](CCCN)C(=O)O (H-FT[Orn]AQWFAIQHISP[Orn]TIAM[Orn]AINNY[Orn]W[Orn]-OH)	> 480	10.8	25	> 100	50	11	> 300	–	–	–	–	–	–	–	–	–	–	–	25 (≈ 82.4 µg/mL)	> 100	–

Source: ChEMBL document CHEMBL5030529, “Rationally Modified Antimicrobial Peptides from the N-Terminal Domain of Human RNase 3 Show Exceptional Serum Stability” (J Med Chem, 2021)
